Laboratory results as given in ChEMBL document CHEMBL4390662, “Design, synthesis and biological evaluation of novel α-acyloxy carboxamides via Passerini reaction as caspase 3/7 activators” (Eur J Med Chem, 2019).
The source made the active and inactive calls. The calls are words filed in the database; no cut-off is given here.

Key:
[1] = Selectivity index, ratio of IC50 for human WI38 cells to IC50 for mouse NFS60 cells
Procedure, shortened: (§1)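 SI calculated as IC50 on normal Wi-38 fibroblasts divided by IC50 on the cancer cell line. Both came from 72 h MTT assays.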

[2] = test system: MCF7; assay: Cytotoxicity against human MCF7 cells assessed as cell growth inhibition incubated for 72 hrs by MTT assay; type: functional, cell-based; conditions: MCF7, 72 h
Procedure, shortened: (§2)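 Cells grown in RPMI-1640 with 10% FBS and seeded at 5×10^3 per well. After 24 h, serial concentrations given for 72 h at 37°C, 5% CO2. Then 5 mg/mL MTT stock added for 3 h, formazan dissolved in DMSO, A570 read. IC50 calculated from the curves.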

[3] = test system: WI-38; assay: Cytotoxicity against human WI38 cells assessed as cell growth inhibition incubated for 72 hrs by MTT assay; type: cell-based; conditions: for IC50: Homo sapiens, WI-38, 72 h; for EC100: human, wi-38, 72 h
Procedure, shortened: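 Wi-38 fibroblasts grown in DMEM with 10% FBS and seeded at 5×10^3 per well. Attachment 24 h, then serial concentrations for 72 h at 37°C, 5% CO2. MTT stock (5 mg/mL) added for 3 h at 37°C, DMSO solubilization, absorbance at 570 nm. IC50 estimated.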

[4] = Selectivity index, ratio of IC50 for human WI38 cells to IC50 for human MCF7 cells; type: toxicity; conditions: WI38 cells versus MCF7 cells, read-out: Ratio IC50; procedure, shortened: as §1
[5] = Selectivity index, ratio of IC50 for human WI38 cells to IC50 for human HepG2 cells; type: toxicity; conditions: WI38 cells versus HepG2 cells, read-out: Ratio IC50; procedure, shortened: as §1
[6] = test system: HepG2; assay: Cytotoxicity against human HepG2 cells assessed as cell growth inhibition incubated for 72 hrs by MTT assay; type: functional, cell-based; conditions: HepG2, 72 h; procedure, shortened: as §2
[7] = test system: NFS-60; assay: Cytotoxicity against mouse NFS60 cells assessed as cell growth inhibition incubated for 72 hrs by MTT assay; type: functional, cell-based; conditions: NFS-60, 72 h; procedure, shortened: as §2
[8] = test system: Pseudomonas aeruginosa; assay: Antimicrobial activity against Pseudomonas aeruginosa ATCC 27853 incubated for 24 hrs by agar well diffusion assay; type: functional
Procedure, shortened: (§3)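 Nutrient agar spread with 100 µL inoculum: bacteria at 1×10^8 CFU/mL, fungi at 1×10^6 CFU/mL. 10 mm wells loaded with 100 µL of compound in DMSO (final 1 mg/mL). Bacteria incubated 24 h at 37 °C, fungi 48 h at 28 °C. Inhibition zones measured in mm. Ciprofloxacin and fluconazole standards at 1 mg/mL, DMSO negative control.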

[9] = test system: Staphylococcus aureus; assay: Antimicrobial activity against Staphylococcus aureus ATCC 25923 incubated for 24 hrs by agar well diffusion assay; type: functional; procedure, shortened: as §3
[10] = test system: Candida albicans; assay: Antimicrobial activity against Candida albicans ATCC 90028 incubated for 48 hrs by agar well diffusion assay; type: functional; procedure, shortened: as §3
[11] = test system: Enterococcus faecalis; assay: Antimicrobial activity against Enterococcus faecalis ATCC 29212 incubated for 24 hrs by agar well diffusion assay; type: functional; procedure, shortened: as §3
[12] = test system: Escherichia coli; assay: Antimicrobial activity against Escherichia coli ATCC 25922 incubated for 24 hrs by agar well diffusion assay; type: functional; procedure, shortened: as §3

Row | Structure (SMILES) | Ratio IC50 [1] | IC50 [2] [nM] | IC50 [3] [nM] | EC100 [3] [µM] | selectivity ratio [4] | selectivity ratio [5] | IC50 [6] [nM] | IC50 [7] [nM] | diameter of the inhibition zone (DIZ) [8] | diameter of the inhibition zone (DIZ) [9] | diameter of the inhibition zone (DIZ) [10] | diameter of the inhibition zone (DIZ) [11] | diameter of the inhibition zone (DIZ) [12]
1 | O=C(OC1(C(=O)Nc2ccc([N+](=O)[O-])cc2)C(=O)c2ccccc2C1=O)c1ccc(C(F)(F)F)cc1 | 4.057 | 393 | 1960 | 0.635 | 5 | 4.59 | 428 | 484 | – | – | – | – | –
2 | CCC(=O)OC1(C(=O)Nc2ccc([N+](=O)[O-])cc2)CCCCC1 | 6.968 | 14.1 | 44.6 | 0.0169 | 3.16 | 2.07 | 21.5 | 6.4 | 12 mm | inactive | inactive | inactive | inactive
3 | Cc1ccccc1C(=O)OC1(C(=O)Nc2ccc([N+](=O)[O-])cc2)CCCCC1 | – | 516 | 352 | 0.018 | 0.682 | – | – | – | – | – | – | – | –
4 | O=C(/C=C/c1ccccc1)OC1(C(=O)Nc2ccc([N+](=O)[O-])cc2)CCCCC1 | 0.811 | 57.6 | 41 | 0.0197 | 0.711 | 0.774 | 52.9 | 50.5 | inactive | inactive | inactive | inactive | inactive
5 | O=C(OC1(C(=O)Nc2ccc([N+](=O)[O-])cc2)CCCCC1)c1ccc(Br)cc1 | 2.216 | 237 | 523 | 0.0095 | 2.21 | 1.84 | 284 | 236 | – | – | – | – | –
6 | CCOC(=O)c1ccccc1C(=O)OC1(C(=O)Nc2ccc([N+](=O)[O-])cc2)CCCCC1 | 0.79 | 444 | 386 | 0.122 | 0.869 | 0.746 | 517 | 488 | – | – | – | – | –
7 | O=C(OC1(C(=O)Nc2ccc([N+](=O)[O-])cc2)CCCCC1)c1ccccc1 | 0.322 | 903 | 246 | 0.148 | 0.272 | 0.335 | 734 | 766 | – | – | – | – | –
8 | O=C(OC1(C(=O)Nc2ccc([N+](=O)[O-])cc2)CCCCC1)c1ccc(C(F)(F)F)cc1 | 7.115 | 27.1 | 185 | 0.0398 | 6.83 | 6.36 | 29.1 | 26 | inactive | inactive | inactive | inactive | inactive
9 | CC(=O)OC1(C(=O)Nc2ccc([N+](=O)[O-])cc2)CCCCC1 | 0.746 | 403 | 386 | 0.122 | 0.957 | 0.743 | 519 | 517 | – | – | – | – | –
10 | O=C(CCC(=O)OC1(C(=O)Nc2ccc([N+](=O)[O-])cc2)CCCCC1)OC1(C(=O)Nc2ccc([N+](=O)[O-])cc2)CCCCC1 | – | – | 203 | 0.02 | – | – | – | – | – | – | – | – | –
11 | O=C(OC1(C(=O)Nc2ccc([N+](=O)[O-])cc2)CCCCC1)c1ccccc1I | – | 619 | 396 | 0.0247 | 0.639 | – | – | – | – | – | – | – | –
12 | CC1(C)CC(=O)C=C(Nc2ccc([N+](=O)[O-])cc2)C1 | 0.494 | 597 | 319 | 0.157 | 0.534 | 0.478 | 667 | 645 | – | – | – | – | –
